Data published in ChEMBL document CHEMBL1255509, “Structure-activity relationship of boronic acid derivatives of tyropeptin: proteasome inhibitors” (Bioorg Med Chem Lett, 2010).

Legend:
[1] = Inhibition of trypsin like activity of partially purified human proteasome; type: subcellular
Outline: (§1)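 Purified 20S proteasome isolated from human erythrocytes served as the enzyme source. Inhibition is reported as IC50.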

[2] = Inhibition of caspase like activity of partially purified human proteasome; type: subcellular; outline: as §1
[3] = Inhibition of chymotrypsin like activity of partially purified human proteasome; type: subcellular; outline: as §1
[4] = Cytotoxicity against human RPMI8226 cells; type: cell-based; settings: RPMI-8226

Row | Compound | IC50 [1] [nM] | IC50 [2] [nM] | IC50 [3] [nM] | IC50 [4] [nM]
1 | COc1ccc(C[C@H](NC(=O)[C@@H](NC(=O)[C@H](Cc2ccc(OC)cc2)NC(=O)c2cc(Cl)ccn2)C(C)C)B(O)O)cc1 | 15000 | 21000 | 88 | 39
2 | COc1ccc(C[C@H](NC(=O)[C@@H](NC(=O)[C@H](Cc2ccc(OC)cc2)NC(=O)Cc2ccc3ccccc3c2)C(C)C)B(O)O)cc1 | 12000 | 29000 | 22 | 170
3 | COc1ccc(C[C@H](NC(=O)[C@@H](NC(=O)[C@H](Cc2ccc(OC)cc2)NC(=O)Cc2cccc(Oc3ccccc3)c2)C(C)C)B(O)O)cc1 | 1100 | 29000 | 4.1 | 190
4 | COc1ccc(C[C@H](NC(=O)[C@@H](NC(=O)[C@H](Cc2ccc(OC)cc2)NC(=O)c2nccc3ccccc23)C(C)C)B(O)O)cc1 | 10000 | 19000 | 41 | 34
5 | COc1ccc(C[C@H](NC(=O)[C@@H](NC(=O)[C@H](Cc2ccc(OC)cc2)NC(=O)c2cc3ccccc3cn2)C(C)C)B(O)O)cc1 | 9000 | 11000 | 59 | 93
6 | COc1ccc(C[C@H](NC(=O)[C@@H](NC(=O)[C@H](Cc2ccc(OC)cc2)NC(=O)c2ccc3cnccc3c2)C(C)C)B(O)O)cc1 | > 40000 | > 40000 | 380 | 260
7 | COc1ccc(C[C@H](NC(=O)[C@@H](NC(=O)[C@H](Cc2ccc(OC)cc2)NC(=O)Cc2ccc3ccccc3n2)C(C)C)B(O)O)cc1 | 5400 | 16000 | 100 | 73
8 | COc1ccc(C[C@H](NC(=O)[C@@H](NC(=O)[C@H](Cc2ccc(OC)cc2)NC(=O)c2cnc3ccccc3c2)C(C)C)B(O)O)cc1 | 10000 | 32000 | 56 | 54
9 | COc1ccc(C[C@H](NC(=O)[C@@H](NC(=O)[C@H](Cc2ccc(OC)cc2)NC(=O)c2ccnc3ccccc23)C(C)C)B(O)O)cc1 | 8600 | 24000 | 49 | 49
10 | COc1ccc(C[C@H](NC(=O)[C@@H](NC(=O)[C@H](Cc2ccc(OC)cc2)NC(=O)c2cccc3cccnc23)C(C)C)B(O)O)cc1 | 18000 | 16000 | 93 | 56
11 | COc1ccc(C[C@H](NC(=O)[C@@H](NC(=O)[C@H](Cc2ccc(OC)cc2)NC(=O)c2cnccn2)C(C)C)B(O)O)cc1 | 19000 | 33000 | 240 | 17
12 | COc1ccc(C[C@H](NC(=O)[C@@H](NC(=O)[C@H](Cc2ccc(OC)cc2)NC(=O)c2ccccn2)C(C)C)B(O)O)cc1 | 40000 | 23000 | 230 | 13
13 | COc1ccc(C[C@H](NC(=O)[C@@H](NC(=O)[C@H](Cc2ccc(OC)cc2)NC(=O)c2cccnc2)C(C)C)B(O)O)cc1 | > 40000 | > 40000 | 500 | 870
14 | COc1ccc(C[C@H](NC(=O)[C@@H](NC(=O)[C@H](Cc2ccc(OC)cc2)NC(=O)c2ccncc2)C(C)C)B(O)O)cc1 | > 40000 | > 40000 | 2300 | 870
15 | COc1ccc(C[C@H](NC(=O)[C@@H](NC(=O)[C@H](Cc2ccc(OC)cc2)NC(=O)c2ncccc2C)C(C)C)B(O)O)cc1 | 20000 | > 40000 | 85 | 14
16 | COc1ccc(C[C@H](NC(=O)[C@@H](NC(=O)[C@H](Cc2ccc(OC)cc2)NC(=O)c2cc(C)ccn2)C(C)C)B(O)O)cc1 | 20000 | 30000 | 140 | 14
17 | COc1ccc(C[C@H](NC(=O)[C@@H](NC(=O)[C@H](Cc2ccc(OC)cc2)NC(=O)c2ccc(C)cn2)C(C)C)B(O)O)cc1 | 14000 | 30000 | 120 | 14
18 | COc1ccc(C[C@H](NC(=O)[C@@H](NC(=O)[C@H](Cc2ccc(OC)cc2)NC(=O)c2cccc(C)n2)C(C)C)B(O)O)cc1 | 17000 | 30000 | 88 | 14
19 | COc1ccc(C[C@H](NC(=O)[C@@H](NC(=O)[C@H](Cc2ccc(OC)cc2)NC(=O)c2ncccc2F)C(C)C)B(O)O)cc1 | 24000 | 25000 | 140 | 4.9
20 | COc1ccc(C[C@H](NC(=O)[C@@H](NC(=O)[C@H](Cc2ccc(OC)cc2)NC(=O)c2ccc(F)cn2)C(C)C)B(O)O)cc1 | 14000 | 30000 | 81 | 19
21 | COc1ccc(C[C@H](NC(=O)[C@@H](NC(=O)[C@H](Cc2ccc(OC)cc2)NC(=O)c2cccc(F)n2)C(C)C)B(O)O)cc1 | 20000 | 27000 | 110 | 15
22 | COc1ccc(C[C@H](NC(=O)[C@@H](NC(=O)[C@H](Cc2ccc(OC)cc2)NC(=O)c2ncccc2Cl)C(C)C)B(O)O)cc1 | 20000 | 20000 | 83 | 9.7

Row | Compound | IC50 [1] [nM] | IC50 [2] [nM] | IC50 [3] [nM] | IC50 [4] [nM]
23 | COc1ccc(C[C@H](NC(=O)[C@@H](NC(=O)[C@H](Cc2ccc(OC)cc2)NC(=O)c2ccc(Cl)cn2)C(C)C)B(O)O)cc1 | 15000 | 16000 | 83 | 39
24 | COc1ccc(C[C@H](NC(=O)[C@@H](NC(=O)[C@H](Cc2ccc(OC)cc2)NC(=O)c2cccc(Cl)n2)C(C)C)B(O)O)cc1 | 10000 | 23000 | 100 | 29
25 | COc1ccc(C[C@H](NC(=O)[C@@H](NC(=O)[C@H](Cc2ccc(OC)cc2)NC(=O)c2nc(Cl)ccc2Cl)C(C)C)B(O)O)cc1 | 13000 | 26000 | 53 | 14
26 | COc1ccc(C[C@H](NC(=O)[C@@H](NC(=O)[C@H](Cc2ccc(OC)cc2)NC(=O)c2ncccc2Br)C(C)C)B(O)O)cc1 | 17000 | 20000 | 61 | 13
27 | COc1ccc(C[C@H](NC(=O)[C@@H](NC(=O)[C@H](Cc2ccc(OC)cc2)NC(=O)c2cc(Br)ccn2)C(C)C)B(O)O)cc1 | 14000 | 17000 | 95 | 47
28 | COc1ccc(C[C@H](NC(=O)[C@@H](NC(=O)[C@H](Cc2ccc(OC)cc2)NC(=O)c2ccc(Br)cn2)C(C)C)B(O)O)cc1 | 14000 | 24000 | 93 | 46
29 | COc1ccc(C[C@H](NC(=O)[C@@H](NC(=O)[C@H](Cc2ccc(OC)cc2)NC(=O)c2cccc(Br)n2)C(C)C)B(O)O)cc1 | 14000 | 27000 | 92 | 44
30 | COc1ccc(C[C@H](NC(=O)[C@@H](NC(=O)[C@H](Cc2ccc(OC)cc2)NC(=O)c2cc(C(F)(F)F)ccn2)C(C)C)B(O)O)cc1 | 20000 | 25000 | 150 | 53
31 | COc1ccc(C[C@H](NC(=O)[C@@H](NC(=O)[C@H](Cc2ccc(OC)cc2)NC(=O)c2ccc(C(F)(F)F)cn2)C(C)C)B(O)O)cc1 | 19000 | 28000 | 110 | 47
32 | COc1ccc(C[C@H](NC(=O)[C@@H](NC(=O)[C@H](Cc2ccc(OC)cc2)NC(=O)c2ncccc2O)C(C)C)B(O)O)cc1 | > 40000 | 29000 | 390 | 52
33 | COc1ccc(C[C@H](NC(=O)[C@@H](NC(=O)[C@H](Cc2ccc(OC)cc2)NC(=O)c2cccc(O)n2)C(C)C)B(O)O)cc1 | 21000 | 26000 | 240 | 340
34 | COc1ccc(C[C@H](NC(=O)[C@@H](NC(=O)[C@H](Cc2ccc(OC)cc2)NC(=O)c2ncccc2OC)C(C)C)B(O)O)cc1 | 31000 | 26000 | 130 | 41
35 | COc1ccc(C[C@H](NC(=O)[C@@H](NC(=O)[C@H](Cc2ccc(OC)cc2)NC(=O)c2cc(OC)ccn2)C(C)C)B(O)O)cc1 | 16000 | 20000 | 87 | 13
36 | COc1ccc(C[C@H](NC(=O)[C@@H](NC(=O)[C@H](Cc2ccc(OC)cc2)NC(=O)c2ccc(OC)cn2)C(C)C)B(O)O)cc1 | 14000 | 21000 | 94 | 13
37 | COc1ccc(C[C@H](NC(=O)[C@@H](NC(=O)[C@H](Cc2ccc(OC)cc2)NC(=O)c2cccc(OC)n2)C(C)C)B(O)O)cc1 | 21000 | 35000 | 59 | 51
38 | COc1ccc(C[C@H](NC(=O)[C@@H](NC(=O)[C@H](Cc2ccc(OC)cc2)NC(=O)c2cc([N+](=O)[O-])ccn2)C(C)C)B(O)O)cc1 | 19000 | 34000 | 190 | 48
39 | COc1ccc(C[C@H](NC(=O)[C@@H](NC(=O)[C@H](Cc2ccc(OC)cc2)NC(=O)c2cc(N(C)C)ccn2)C(C)C)B(O)O)cc1 | 15000 | 21000 | 110 | 44
40 | COc1ccc(C[C@H](NC(=O)CNC(=O)[C@H](Cc2ccc(OC)cc2)NC(=O)c2ccccn2)B(O)O)cc1 | > 40000 | 34000 | 260 | 24
41 | COc1ccc(C[C@H](NC(=O)[C@H](C)NC(=O)[C@H](Cc2ccc(OC)cc2)NC(=O)c2ccccn2)B(O)O)cc1 | > 40000 | > 40000 | 110 | 57
42 | COc1ccc(C[C@H](NC(=O)[C@@H](NC(=O)[C@H](Cc2ccc(OC)cc2)NC(=O)Cc2cccc3ccccc23)C(C)C)B(O)O)cc1 | > 40000 | 39000 | 19 | 28
43 | CC(C)C[C@H](NC(=O)[C@H](Cc1ccccc1)NC(=O)c1cnccn1)B(O)O [BORTEZOMIB] | > 40000 | 750 | 39 | 8.8
